This passage reports Drug metabolism, inhibition and IC50 results from ChEMBL document CHEMBL3352121, “Modulation of Activity Profiles for Largazole-Based HDAC Inhibitors through Alteration of Prodrug Properties” (ACS Med Chem Lett, 2014).

Series [1] is described as follows: Drug metabolism in tumor of human HCT116 cells xenografted nu/nu mouse assessed largazole thiol formation at 50 mg/kg, po by HPLC-MS method. The following applies: in vivo. On the technique in general: A xenograft is tissue or cells of one species grown in another, often human tumour cells in immunodeficient mice.
In series [2] the test system is HCT-116. In words: In vivo inhibition of HDAC in tumor of human HCT116 cells xenografted nu/nu mouse assessed as increase in histone hyperacetylation at 50 mg/kg, ip after 24 hrs by immunoblotting method. The series is classed as functional, organism-based. Also on record: dose 50 mg/kg. The method, boiled down:
(§1)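 Mice bearing HCT116 xenografts were dosed intraperitoneally at 10 or 50 mg/kg, or orally at 50 mg/kg. Tumors were excised at 4, 12 and 24 h. Histone hyperacetylation in the tumors was assessed by immunoblot, n = 2.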

The test system of series [3] is Serum. As to the kind of experiment: Drug metabolism in mouse serum assessed as largazole thiol formation after 0.25 to 1440 mins by HPLC-MS method. The series is classed as ADME, cell-free.
Series [4] relates to HCT-116. In words: In vivo inhibition of HDAC in tumor of human HCT116 cells xenografted nu/nu mouse assessed as increase in histone hyperacetylation at 10 mg/kg, ip after 24 hrs by immunoblotting method. The class given is functional, organism-based. The arrangement: dose 10 mg/kg. In short, it runs like this:
as §1

Series [5] in a line: Drug metabolism in human HCT116 cells protein lysate solution assessed as largazole thiol formation at 25 ug/mL after 4 hrs by HPLC-MS method. The series is classed as ADME, cell-based. The settings on record: hct-116, 4 h.
Series [6] has as its target Histone deacetylase (Homo sapiens) (UniProt Q13547+O15379+Q9UBN7+Q92769+Q9UQL6+Q8WUI4+Q9BY41+Q96DB2+P56524+Q9UKV0+Q969S8). As to the kind of experiment: Inhibition of HDAC in human HCT116 cells assessed as increase in histone H3 (Lys9/14) hyperacetylation at 320 pM to 10 uM after 8 to 24 hrs by immunoblotting method. The series is classed as cell-based. The settings on record: HCT-116. In short, it runs like this:
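HCT116 cells were treated across a dose range, then harvested at 8 and 24 h post-treatment. Cellular HDAC inhibition was read as histone H3 (Lys9/14) hyperacetylation by immunoblot.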

Series [7] deals with HCT-116. As to the kind of experiment: In vivo inhibition of HDAC in tumor of human HCT116 cells xenografted nu/nu mouse assessed as increase in histone hyperacetylation at 50 mg/kg, po after 4 to 12 hrs by immunoblotting method. Also on record: dose 50 mg/kg. The series is classed as functional, organism-based. In short, it runs like this:
as §1

In series [8] the test system is Serum. In words: Drug metabolism in mouse serum treated with largazole assessed as compound formation after 0.25 to 1440 mins by HPLC-MS method. The series is classed as ADME, cell-free.
Series [9] has as its target T1, Histone deacetylase 11 (Homo sapiens, UniProt Q96DB2).
T1 sequence (Q96DB2 whole entry): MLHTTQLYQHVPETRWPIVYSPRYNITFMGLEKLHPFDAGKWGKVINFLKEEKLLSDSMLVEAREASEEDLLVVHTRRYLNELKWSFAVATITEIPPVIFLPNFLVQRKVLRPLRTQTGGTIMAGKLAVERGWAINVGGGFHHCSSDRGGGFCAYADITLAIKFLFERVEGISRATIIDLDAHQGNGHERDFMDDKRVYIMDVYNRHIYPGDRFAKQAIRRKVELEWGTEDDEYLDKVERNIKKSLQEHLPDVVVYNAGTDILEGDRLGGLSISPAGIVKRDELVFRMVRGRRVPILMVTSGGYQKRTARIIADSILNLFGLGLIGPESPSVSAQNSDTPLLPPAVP
In words: Inhibition of HDAC11 (unknown origin) incubated for 3 hrs in presence of BSA and in absence of DTT by fluorescence assay.

Series [10] can be described thus: Drug level in tumor of human HCT116 cells xenografted nu/nu mouse treated with 10 mg/kg, po largazole assessed as compound formation by HPLC-MS method. The series is classed as ADME, organism-based, Neoplasm, HCT-116. Also on record: dose 10 mg/kg, route oral. The following applies: in vivo.
The nature of series [11]: Drug level in human HCT116 cells protein lysate solution treated with 25 ug/mL largazole assessed as compound formation after 30 mins by HPLC-MS method. The class given is ADME, cell-based. The following applies: hct-116, 0.5 h.
A short description of series [12]: Drug level in human HCT116 cells protein lysate solution treated with 25 ug/mL compound 6 assessed as compound formation after 4 hrs by HPLC-MS method. The series is classed as ADME, cell-based. The settings on record: hct-116, 4 h.
The nature of series [13]: Drug level in human HCT116 cells protein lysate solution treated with 25 ug/mL compound 4 assessed as compound formation after 1 hr by HPLC-MS method. The class given is ADME, cell-based. The following applies: hct-116, 1 h.

Structures are written as SMILES. Activity calls are given as the source filed them. No cut-off for these calls is given here.

With `CC(C)[C@@H]1NC(=O)[C@]2(C)CSC(=N2)c2csc(n2)CNC(=O)C[C@@H](/C=C/CCSSC[C@H](NC(=O)OC(C)(C)C)C(=O)O)OC1=O`, the Drug metabolism result is reported as “metabolite_notdetected” in series [1], “metabolite_notdetected” in series [3] and “metabolite_detected” in series [5]. Besides, the inhibition entry in series [2], in series [4] and in [6] was “Active” each time. The inhibition result in [7] is “inactive”.
As a reminder, the IC50 is the concentration that gives 50% inhibition. As to `CC(C)[C@@H]1NC(=O)[C@]2(C)CSC(=N2)c2csc(n2)CNC(=O)C[C@@H](/C=C/CCS)OC1=O` [LARGAZOLE THIOL], the Drug metabolism result in series [8], in series [10], in series [11], in [12] and in [13] was “metabolite_detected” in each case. Besides, the IC50 in series [9] was found to be 3 nM.
